In ChEMBL document CHEMBL4316636, “Tetrandraxanthones A-I, Prenylated and Geranylated Xanthones from the Stem Bark of Garcinia tetrandra” (J Nat Prod, 2019):

Assays:
Type in all cases: functional, cell-based
HeLa S3 = test: Cytotoxicity in human HeLaS3 cells incubated for 72 hrs by MTT assay; conditions: HeLa S3, 72 h
Summary of the method: (§1)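 MTT colorimetric read-out after 72 h incubation of tumour cells: Hep G2 hepatocellular carcinoma, HeLa S3 cervix adenocarcinoma, MCF-7 breast adenocarcinoma, HT-29 colon adenocarcinoma, and KB epidermoid carcinoma. IC50 is given as the mean ± SD of three experiments, with doxorubicin as the positive control. HeLa S3 and KB were screened first.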

HepG2 = test: Cytotoxicity in human HepG2 cells incubated for 72 hrs by MTT assay; conditions: HepG2, 72 h; summary of the method: as §1
MCF7 = test: Cytotoxicity in human MCF7 cells incubated for 72 hrs by MTT assay; conditions: MCF7, 72 h; summary of the method: as §1
HT-29 = test: Cytotoxicity in human HT-29 cells incubated for 72 hrs by MTT assay; conditions: HT-29, 72 h; summary of the method: as §1
KB = test: Cytotoxicity in human KB cells incubated for 72 hrs by MTT assay; summary of the method: as §1

Row | SMILES | IC50 (HeLa S3) [µM] | IC50 (HepG2) [µM] | IC50 (MCF7) [µM] | IC50 (HT-29) [µM] | IC50 (KB) [µM]
1 | COc1c(OC)c(OC)c2c(=O)c3c(O)c4c(cc3oc2c1OC)OC(C)(C)C=C4 | > 10 | > 10 | > 10 | > 10 | > 10
2 | C=C1CCCC(C)(C)C1Cc1c(OC)c(O)cc2oc3cc(O)cc(O)c3c(=O)c12 (stereo not given) | > 10 | > 10 | > 10 | > 10 | > 10
3 | COc1c(O)cc2oc3c(CC=C(C)C)c(O)cc(O)c3c(=O)c2c1C/C=C(\C)CCC=C(C)C | 9 | > 10 | 7 | > 10 | 7.1
4 | O=c1c2cc(O)c(O)cc2oc2cc(O)cc(O)c12 | > 10 | > 10 | > 10 | > 10 | > 10
5 | COc1c(O)cc2oc3cc(O)cc(O)c3c(=O)c2c1CC1=C(C)CCCC1(C)C | > 10 | > 10 | > 10 | > 10 | > 10
6 | COc1cccc2c1C(=O)c1c(O)c3c(c(O)c1C2=O)C[C@@](O)(C(=O)CO)C[C@@H]3O[C@H]1C[C@H](N)[C@H](O)[C@H](C)O1 [DOXORUBICIN] | 0.12 | 1.43 | 0.49 | 0.34 | 0.01
7 | COc1c(O)cc2oc3cc4c(c(O)c3c(=O)c2c1CC=C(C)C)C=CC(C)(C)O4 [MANGOSTANIN] | 1.9 | 3.4 | 1.9 | 1.6 | 1.7
8 | COc1c(O)cc2oc3cc(O)cc(O)c3c(=O)c2c1C/C=C(\C)CCC=C(C)C [RUBRAXANTHONE] | > 10 | > 10 | > 10 | > 10 | > 10
9 | COc1c(O)cc2oc3cc(O)cc(O)c3c(=O)c2c1CC=C(C)C | > 10 | > 10 | > 10 | > 10 | > 10
10 | COc1c(O)cc2oc3c(CC=C(C)C)c(O)cc(O)c3c(=O)c2c1CCC(C)(O)CCC=C(C)C (stereo not given) | > 10 | > 10 | 8.8 | > 10 | 7.1
11 | COc1c(O)cc2oc3cc(O)cc(O)c3c(=O)c2c1CCC(C)(O)CCC=C(C)C (stereo not given) | > 10 | > 10 | > 10 | > 10 | > 10
12 | COc1c(O)cc2oc3c(C/C=C(\C)CCC=C(C)C)c(O)cc(O)c3c(=O)c2c1CCC(C)(C)O | > 10 | > 10 | > 10 | > 10 | > 10
13 | O=c1c2cc(O)ccc2oc2cc(O)cc(O)c12 | > 10 | > 10 | > 10 | > 10 | > 10
14 | COc1c(O)cc2oc3cc(O)c(CC=C(C)C)c(O)c3c(=O)c2c1CCC(C)(C)O [GARCINONE D] | > 10 | > 10 | > 10 | > 10 | > 10
15 | COc1c(O)cc2oc3cc4c(c(O)c3c(=O)c2c1CC=C(C)C)CCC(C)(C)O4 | > 10 | > 10 | > 10 | > 10 | > 10
16 | COc1c(O)ccc2c(=O)c3c(O)c4c(cc3oc12)OC(C)(C)C=C4 | > 10 | > 10 | > 10 | > 10 | > 10

Row | SMILES | IC50 (HeLa S3) [µM] | IC50 (HepG2) [µM] | IC50 (MCF7) [µM] | IC50 (HT-29) [µM] | IC50 (KB) [µM]
17 | CC1(C)CCc2c(cc3oc4ccc(O)cc4c(=O)c3c2O)O1 | > 10 | > 10 | > 10 | > 10 | > 10
18 | COc1c(O)c(OC)c2oc3cc4c(c(O)c3c(=O)c2c1OC)C=CC(C)(C)O4 | > 10 | > 10 | > 10 | > 10 | > 10
19 | COc1c(O)cc2oc3c(C/C=C(\C)CCC=C(C)C)c(O)cc(O)c3c(=O)c2c1CC=C(C)C | 5.8 | > 10 | 4.3 | > 10 | 4.9
20 | COc1c(O)cc2oc3cc(O)cc(O)c3c(=O)c2c1CCC1(C)CCCC(C)(C)O1 (stereo not given) | > 10 | > 10 | > 10 | > 10 | > 10
21 | COc1c(O)cc2oc3c4c(cc(O)c3c(=O)c2c1C/C=C(\C)CCC=C(C)C)OC(C)(C)C=C4 | > 10 | > 10 | > 10 | > 10 | > 10
22 | C=CC(C)(C)c1c2c(c(O)c3c(=O)c4ccc(O)c(O)c4oc13)C=CC(C)(C)O2 [MACLURAXANTHONE] | 6.7 | > 10 | > 10 | > 10 | 7.4
23 | COc1c(O)cc2oc3c4c(cc(O)c3c(=O)c2c1CC=C(C)C)OC(C)(CCC=C(C)C)C=C4 (stereo not given) | > 10 | > 10 | > 10 | > 10 | > 10
24 | C=CC(C)(C)c1c(OC)c(CC=C(C)C)c(O)c2c(=O)c3ccc(O)c(O)c3oc12 [NIGROLINEAXANTHONE E] | > 10 | > 10 | > 10 | > 10 | > 10
25 | COc1c(O)cc2oc3cc(O)cc(O)c3c(=O)c2c1C/C=C(\C)CCCC(C)(C)O [BUTYRAXANTHONE D] | > 10 | > 10 | > 10 | > 10 | > 10
26 | COc1c(O)cc2oc3c(CC=C(C)C)c(O)cc(O)c3c(=O)c2c1CC=C(C)C | > 10 | > 10 | > 10 | > 10 | > 10
27 | COc1c(O)cc2oc3cc4c(c(O)c3c(=O)c2c1CCC(C)(C)O)CCC(C)(C)O4 | > 10 | > 10 | > 10 | > 10 | > 10
28 | O=c1c2cc(O)ccc2oc2cccc(O)c12 | > 10 | > 10 | > 10 | > 10 | > 10
29 | O=c1c2ccc(O)c(O)c2oc2cc(O)cc(O)c12 | > 10 | > 10 | > 10 | > 10 | > 10
30 | COc1c(O)cc2oc3cc(O)c(CC=C(C)C)c(O)c3c(=O)c2c1CC=C(C)C [MANGOSTIN] | > 10 | > 10 | > 10 | > 10 | > 10
31 | COc1c(O)cc2oc3c(C/C=C(\C)CCC=C(C)C)c(O)c(CC=C(C)C)c(O)c3c(=O)c2c1CC=C(C)C | > 10 | > 10 | > 10 | > 10 | > 10
